Active and inactive are the calls of the source. The rule behind the calls is not given here.

1 molecule from ChEMBL document CHEMBL1687827, “Profiling the Aspergillus fumigatus proteome in response to caspofungin” (2011) can be followed below.

Assay [1] relates to Aspergillus fumigatus. In words: Induction of change in C2H2 transcription factor (Rpn4), putative gene expression in drug-susceptible Aspergillus fumigatus KU80 delta-akuB at 0.12 ug/ml after 48 hrs in YPD medium by microarray analysis relative to control. The assay is classed as functional. Put shortly:
(§1)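 Mycelia grown in YPD ± 0.12 μg/ml caspofungin (1 × 10⁵ conidia/ml, 37°C, shaking) and harvested at 24 or 48 h. Total RNA extracted, DNase-treated and quality-checked; 2 μg labelled per TIGR SOP M007 and hybridized to whole-genome arrays. Three independent experiments with dye flip (6 replicates); drug vs untreated fold change.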

Assay [2] concerns Aspergillus fumigatus. In words: Induction of change in ribosomal protein L29/heparin/heparan sulfate interacting gene expression in drug-susceptible Aspergillus fumigatus KU80 delta-akuB at 0.12 ug/ml after 24 hrs in YPD medium by microarray analysis relative to control. The assay is classed as functional. Put shortly: (§2)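 Mycelia grown from 1 × 10⁵ conidia/ml in YPD at 37°C, 225 rpm, with or without 0.12 μg/ml caspofungin. Total RNA extracted, DNase-treated; 2 μg labelled per TIGR SOP M007 for whole-genome array hybridization. Three independent experiments with dye flip (6 replicates); >2-fold change deemed significant.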

Assay [3] relates to Aspergillus fumigatus. In words: Induction of change in conserved hypothetical gene locus AFUA_5G03010 expression in drug-susceptible Aspergillus fumigatus KU80 delta-akuB at 0.12 ug/ml after 24 hrs in YPD medium by microarray analysis relative to control. It is filed as functional. Put shortly: as §1
Assay [4] concerns Aspergillus fumigatus. Put plainly: Induction of change in cell wall protein PhiA protein level in iTRAQ-116 labelled secreted fraction of drug-resistant Aspergillus fumigatus EMFR-S678P at 0.12 ug/ml after 48 hrs in YPD medium by MS (MS/MS) analysis relative to control. The assay is classed as functional, organism-based. Put shortly:
(§3)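 Conidia at 1 × 10⁵/ml were grown at 37°C, shaking at 225 rpm, in YPD with or without 0.12 μg/ml caspofungin for 24 or 48 h. The culture filtrate was kept as the secreted fraction. Mycelia were lysed by French press in HEPES/glycerol/EDTA/PMSF/DTT buffer, and the 5,000 × g pellet was washed to give CW/PM. Proteins were reduced, alkylated and trypsin-digested at 37°C overnight, then iTRAQ-labelled and run by 2D LC-MS/MS. Ratios are the median of unique-peptide ratios, median-normalized, versus the no-drug control.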

The subject of assay [5] is Aspergillus fumigatus. Put plainly: Induction of change in alkaline serine protease protein level in iTRAQ114 labelled cell wall fraction of drug-susceptible Aspergillus fumigatus KU80 delta-akuB at 0.12 ug/ml after 24 hrs in YPD medium by MS (MS/MS) analysis relative to control. The assay is classed as functional. Put shortly:
(§4)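 Conidia at 1 × 10⁵/ml grown shaking at 37°C in YPD with or without 0.12 μg/ml caspofungin; mycelia filtered at 24 or 48 h. Secreted fraction taken from the filtrate; cell wall/plasma membrane pellet recovered after French-press lysis and a 5,000 × g spin. Proteins trypsin-digested and iTRAQ-labelled, drug vs no-drug channels at each time, then 2D LC-MS/MS. Protein ratio is the median of ratios from uniquely assigned peptides after median normalization.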

Assay [6] concerns Aspergillus fumigatus. Put plainly: Induction of change in Ribosomal protein S5 protein level in iTRAQ114 labelled cell wall fraction of drug-resistant Aspergillus fumigatus EMFR-S678P at 0.12 ug/ml after 24 hrs in YPD medium by MS (MS/MS) analysis relative to control. It is filed as functional, organism-based. Put shortly: as §3
Assay [7] concerns Aspergillus fumigatus. In words: Induction of change in large subunit ribosomal protein L3 gene expression in drug-susceptible Aspergillus fumigatus KU80 delta-akuB at 0.12 ug/ml after 24 hrs in YPD medium by microarray analysis relative to control. It is filed as functional. The method, boiled down:
as §2

In assay [8] the test system is Aspergillus fumigatus. In words: Induction of change in PT repeat family protein level in iTRAQ114 labelled secreted fraction of drug-susceptible Aspergillus fumigatus KU80 delta-akuB at 0.12 ug/ml after 24 hrs in YPD medium by MS (MS/MS) analysis relative to control. It is filed as functional. Put shortly:
as §4

The subject of assay [9] is Aspergillus fumigatus. Put plainly: Induction of change in mitochondrial hypoxia responsive domain protein level in iTRAQ-118 labelled cell wall fraction of drug-resistant Aspergillus fumigatus EMFR-S678P at 0.12 ug/ml after 48 hrs in YPD medium by MS (MS/MS) analysis relative to control. It is filed as functional. The method, boiled down: as §3
Assay [10] relates to Aspergillus fumigatus. Put plainly: Induction of change in isocitrate dehydrogenase Idp1, putative protein level in iTRAQ-116 labelled secreted fraction of drug-susceptible Aspergillus fumigatus KU80 delta-akuB at 0.12 ug/ml after 48 hrs in YPD medium by MS (MS/MS) analysis relative to control. It is filed as functional. Put shortly:
(§5)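 Conidia (1 × 10⁵/ml) grown in YPD, 37°C, 225 rpm, ± 0.12 μg/ml caspofungin; filtrate taken as secreted fraction, French-press lysate 5,000 × g pellet as cell wall/plasma membrane. Trypsin digests 8-plex iTRAQ-labelled (drug-free channels as references), pooled, 2D-chromatography, MS/MS. Median-normalized; protein ratio = median of unique-peptide ratios, log2 normalized.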

Assay [11] relates to Aspergillus fumigatus. Put plainly: Induction of change in hypothetical gene locus AFUA_6G06840 expression in drug-susceptible Aspergillus fumigatus KU80 delta-akuB at 0.12 ug/ml after 48 hrs in YPD medium by microarray analysis relative to control. It is filed as functional. Put shortly: as §2
Assay [12] deals with Aspergillus fumigatus. In words: Induction of change in GNAT family acetyltransferase, putative protein level in iTRAQ-118 labelled cell wall fraction of drug-resistant Aspergillus fumigatus EMFR-S678P at 0.12 ug/ml after 24 hrs in YPD medium by MS (MS/MS) analysis relative to control. The assay is classed as functional, organism-based. Put shortly: as §3
Assay [13] deals with Aspergillus fumigatus. In words: Antifungal activity against drug-susceptible Aspergillus fumigatus KU80 delta-akuB assessed as reduction in colony size at 0.12 ug/ml. It is filed as functional, organism-based.
Assay [14] concerns Aspergillus fumigatus. In words: Induction of change in 37S ribosomal protein S24 protein level in iTRAQ-118 labelled cell wall fraction of drug-resistant Aspergillus fumigatus EMFR-S678P at 0.12 ug/ml after 24 hrs in YPD medium by MS (MS/MS) analysis relative to control. It is filed as functional, organism-based. Put shortly:
as §3

The subject of assay [15] is Aspergillus fumigatus. In words: Induction of change in glucosamine-fructose-6-phosphate aminotransferase protein level in iTRAQ-118 labelled cell wall fraction of drug-resistant Aspergillus fumigatus EMFR-S678P at 0.12 ug/ml after 24 hrs in YPD medium by MS (MS/MS) analysis relative to control. The assay is classed as functional, organism-based. The method, boiled down: as §3

Assay [16] deals with Aspergillus fumigatus. Put plainly: Induction of change in stearic acid desaturase (SdeA), putative gene expression in drug-susceptible Aspergillus fumigatus KU80 delta-akuB at 0.12 ug/ml after 24 hrs in YPD medium by microarray analysis relative to control. It is filed as functional. Put shortly: as §2
The test system of assay [17] is Aspergillus fumigatus. Put plainly: Induction of change in pyruvate decarboxylase PdcA, putative protein level in iTRAQ-118 labelled cell wall fraction of drug-susceptible Aspergillus fumigatus KU80 delta-akuB at 0.12 ug/ml after 24 hrs in YPD medium by MS (MS/MS) analysis relative to control. It is filed as functional. Put shortly: as §5
Assay [18] concerns Aspergillus fumigatus. Put plainly: Induction of change in 60s ribosomal protein yl6 protein level in iTRAQ114 labelled secreted fraction of drug-susceptible Aspergillus fumigatus KU80 delta-akuB at 0.12 ug/ml after 24 hrs in YPD medium by MS (MS/MS) analysis relative to control. It is filed as functional. The method, boiled down:
as §4

The subject of assay [19] is Aspergillus fumigatus. Put plainly: Induction of change in BYS1 domain protein, putative protein level in iTRAQ-118 labelled cell wall fraction of drug-susceptible Aspergillus fumigatus KU80 delta-akuB at 0.12 ug/ml after 24 hrs in YPD medium by MS (MS/MS) analysis relative to control. The assay is classed as functional. The method, boiled down:
as §4

As to `CC[C@H](C)C[C@H](C)CCCCCCCCC(=O)N[C@H]1C[C@@H](O)[C@@H](NCCN)NC(=O)[C@@H]2[C@@H](O)CCN2C(=O)[C@H]([C@H](O)CCN)NC(=O)[C@H]([C@H](O)[C@@H](O)c2ccc(O)cc2)NC(=O)[C@@H]2C[C@@H](O)CN2C(=O)[C@H]([C@@H](C)O)NC1=O` [CASPOFUNGIN], the “fold change (FC)” value in the assay on Aspergillus fumigatus [1] was -2.4; in the assay on Aspergillus fumigatus [2], 6.5; in the assay on Aspergillus fumigatus [3] it was 5.6; in the assay with Aspergillus fumigatus [5] it was 1.3; in the assay with Aspergillus fumigatus [7], 3.5; in the assay with Aspergillus fumigatus [8], -3.5. The “fold change (FC)” value in the assay with Aspergillus fumigatus [9] is recorded as 1.07; in the assay on Aspergillus fumigatus [10] it was -6.1; with Aspergillus fumigatus [11] it was -2.1; in the assay with Aspergillus fumigatus [16] it was -4.6; with Aspergillus fumigatus [17], -2.3; in the assay on Aspergillus fumigatus [18] it was 1.1. Moreover, the “fold change (FC)” value in the assay on Aspergillus fumigatus [19] was -2.3. Moreover, the outcome in the assay with Aspergillus fumigatus [4], in the assay with Aspergillus fumigatus [6], in the assay on Aspergillus fumigatus [12], in the assay on Aspergillus fumigatus [14] and with Aspergillus fumigatus [15] was inactive. The outcome with Aspergillus fumigatus [13] was Active.
